ChEMBL document CHEMBL4393723, “Caffeic acid phenethyl ester (CAPE)-derivatives act as selective inhibitors of acetylcholinesterase” (Eur J Med Chem, 2019)

Tests used:
Acetylcholinesterase [1] = biological target: T1, Acetylcholinesterase (Electrophorus electricus, UniProt O42275); test: Mixed inhibition of electric eel AChE using acetylcholine iodide as substrate preincubated for 20 mins followed by substrate addition and measured every minute for 30 mins by Lineweaver-Burk plot analysis
Acetylcholinesterase [2] = biological target: T1, Acetylcholinesterase; test: Mixed inhibition of electric eel AChE using butyrylcholine iodide as substrate preincubated for 20 mins followed by substrate addition and measured every minute for 30 mins Dixon/Cornish-Bowden plot analysis
FaDu = test: Cytotoxicity against human FADU cells measured after 96 hrs by SRB assay; format: cell-based; conditions: for EC50: Homo sapiens, FaDu; for Activity: human, fadu
Method in brief: (§1)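 Cells seeded on day 0 and exposed from 24 h to at least six concentrations (1, 3, 7, 12, 20, 30 µM), with final DMSO/DMF at most 0.5%. After 96 h treatment, fixed in 10% TCA for 24 h at 4 °C and stained about 20 min with 0.4% SRB in 1% acetic acid. Bound dye dissolved in 10 mM Tris base, read at 570 nm. EC50 from 4-parameter Hill fit (top 100, bottom 0), three independent experiments in triplicate.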

MCF7 = test: Cytotoxicity against human MCF7 cells measured after 96 hrs by SRB assay; format: cell-based; conditions: for EC50: Homo sapiens, MCF7, 96 h; for Activity: human, mcf7, 96 h; method in brief: as §1
SW-1736 = test: Cytotoxicity against human SW1736 cells measured after 96 hrs by SRB assay; format: cell-based; conditions: for EC50: Homo sapiens, SW-1736, 96 h; for Activity: human, sw-1736, 96 h; method in brief: as §1
NIH3T3 = test: Cytotoxicity against mouse NIH/3T3 cells measured after 96 hrs by SRB assay; format: cell-based; conditions: for EC50: Mus musculus, NIH3T3, 96 h; for Activity: mouse, nih3t3, 96 h; method in brief: as §1
A2780 = test: Cytotoxicity against human A2780 cells measured after 96 hrs by SRB assay; format: cell-based; conditions: for EC50: Homo sapiens, A2780, 96 h; for Activity: human, a2780, 96 h; method in brief: as §1
HT-29 = test: Cytotoxicity against human HT-29 cells measured after 96 hrs by SRB assay; format: cell-based; conditions: for EC50: Homo sapiens, HT-29, 96 h; for Activity: human, ht-29, 96 h; method in brief: as §1
[3] = Solubility of the compound; format: physicochemical

T1 sequence (O42275 whole entry): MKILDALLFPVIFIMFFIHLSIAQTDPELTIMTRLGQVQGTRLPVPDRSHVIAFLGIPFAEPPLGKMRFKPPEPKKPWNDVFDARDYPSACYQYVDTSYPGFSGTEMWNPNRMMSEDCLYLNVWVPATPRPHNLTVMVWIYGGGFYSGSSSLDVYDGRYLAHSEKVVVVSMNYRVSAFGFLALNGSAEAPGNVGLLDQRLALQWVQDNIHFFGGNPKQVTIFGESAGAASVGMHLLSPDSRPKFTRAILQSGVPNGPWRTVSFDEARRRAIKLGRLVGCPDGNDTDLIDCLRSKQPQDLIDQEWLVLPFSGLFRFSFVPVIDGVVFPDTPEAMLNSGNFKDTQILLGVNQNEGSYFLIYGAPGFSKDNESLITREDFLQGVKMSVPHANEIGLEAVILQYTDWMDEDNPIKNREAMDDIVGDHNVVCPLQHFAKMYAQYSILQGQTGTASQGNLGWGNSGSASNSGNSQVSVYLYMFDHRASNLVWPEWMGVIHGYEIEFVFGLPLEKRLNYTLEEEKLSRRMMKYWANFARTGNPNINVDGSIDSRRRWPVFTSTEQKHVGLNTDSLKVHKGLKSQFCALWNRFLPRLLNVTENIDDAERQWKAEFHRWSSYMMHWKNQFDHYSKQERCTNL

O=C(/C=C/c1cccc(Br)c1)OCCc1ccccc1 gave a Ki (Acetylcholinesterase [1]) of 8.82 µM and a Ki (Acetylcholinesterase [2]) of 30.9 µM.

With COc1ccc(/C=C/C(=O)OCCc2ccccc2)cc1OC the EC50 (FaDu) was 17.2 µM, the EC50 (MCF7) was 16.2 µM and the EC50 (SW-1736) was 16.7 µM. The EC50 (NIH3T3) was 17.7 µM, the EC50 (A2780) was 17 µM and the EC50 (HT-29) was 16.7 µM.

For COc1cc(/C=C/C(=O)OCCc2ccccc2)cc(OC)c1OCCc1ccccc1, the Activity (FaDu) was “Non-Toxic”, the Activity (MCF7) was “Non-Toxic” and the Activity (SW-1736) was “Non-Toxic”. For the same compound, the Activity (NIH3T3) was “Non-Toxic”, the Activity (A2780) was “Non-Toxic” and the Ki (Acetylcholinesterase [1]) was 1.97 µM. For the same compound, the Activity (HT-29) was “Non-Toxic” and the Ki (Acetylcholinesterase [2]) was 2.44 µM.

For COc1ccc(/C=C/C(=O)OCCc2ccccc2)c(OC)c1, the Ki (Acetylcholinesterase [1]) was 11.9 µM and the Ki (Acetylcholinesterase [2]) was 34.8 µM.

In the case of O=C(/C=C/c1ccc(OCc2ccccc2)c(OCc2ccccc2)c1)OCCc1ccc(OC(=O)/C=C/c2ccc(OCc3ccccc3)c(OCc3ccccc3)c2)c(OC(=O)/C=C/c2ccc(OCc3ccccc3)c(OCc3ccccc3)c2)c1, the Activity (FaDu) is reported as “Non-Toxic”, the Activity (MCF7) is reported as “Non-Toxic” and the Activity (SW-1736) is reported as “Non-Toxic”. For the same compound, the Activity (NIH3T3) was “Non-Toxic”, the Activity (A2780) was “Non-Toxic” and the Ki (Acetylcholinesterase [1]) was 0.72 µM. For the same compound, the Activity (HT-29) was “Non-Toxic” and the Ki (Acetylcholinesterase [2]) was 1.8 µM.

For O=C(/C=C/c1ccc(OCc2ccccc2)c(OCc2ccccc2)c1)OCCc1ccc(OC(=O)/C=C/c2ccc(OCc3ccccc3)c(OCc3ccccc3)c2)cc1, the solubility [3] was “Insoluble”.

With O=C(/C=C/c1ccc(OCc2ccccc2)c(OCc2ccccc2)c1)OCCc1ccccc1O the Ki (Acetylcholinesterase [1]) was 8.55 µM and the Ki (Acetylcholinesterase [2]) was 12.1 µM.

Work on O=C(/C=C/c1cccc(Cl)c1)OCCc1ccccc1 yielded a Ki (Acetylcholinesterase [1]) of 14.2 µM and a Ki (Acetylcholinesterase [2]) of 56.6 µM.

In the case of O=C(/C=C/c1ccc(OCc2ccccc2)c(OCc2ccccc2)c1)OCCc1cccc(OC(=O)/C=C/c2ccc(OCc3ccccc3)c(OCc3ccccc3)c2)c1, the solubility [3] is reported as “Insoluble”.

For O=C(/C=C/c1ccc(O)c(O)c1)OCCc1ccccc1 [CAFFEIC ACID PHENETHYL ESTER], the EC50 (FaDu) was 12.1 µM, the EC50 (MCF7) was 12.1 µM and the EC50 (SW-1736) was 4.7 µM. For the same compound, the EC50 (NIH3T3) was 21.4 µM, the EC50 (A2780) was 3.5 µM and the EC50 (HT-29) was > 30 µM.

For O=C(/C=C/c1ccc(OCc2ccccc2)c(OCc2ccccc2)c1)OCCc1ccccc1OC(=O)/C=C/c1ccc(OCc2ccccc2)c(OCc2ccccc2)c1, the solubility [3] was “Insoluble”.
